The record followed here is ChEMBL document CHEMBL4513216, “Probing the Open Global Health Chemical Diversity Library for Multistage-Active Starting Points for Next-Generation Antimalarials” (ACS Infect Dis, 2020).

The structures appear in SMILES notation.

A short description of the data set: Toxicity liver stage against HepG2, at 10uM. The class given is cell-based. On the set-up: test concentration 10 uM, cell line HepG2-A16-CD81EGFP. As to conditions: human, HepG2-A16-CD81EGFP cells; read-out: INHIBITION
In short, it runs like this:
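Uninfected HepG2-A16-CD81EGFP cells, 3 × 10^3 per well, 1536-well, plated on prespotted compound at 10 μM final, parasite-free screening media added to match infected plates; puromycin 10 μM positive, DMSO 0.5% negative; run in parallel with 48 h PbLuc assay at 37 °C, 5% CO2; viability by CellTiter-Glo luminescence, normalized to controls.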
Consider `N#CCCN(CC1CCCO1)C(=O)c1ccsc1` (stereo unspecified), for which the cytotoxicity at 10 µM was found to be 0.325%.

For the molecule `O=C(Cn1ccc2ccc(F)cc21)NC[C@@H]1CCCN2CCCC[C@H]12`, the cytotoxicity at 10 µM amounted to 14%.

Consider `CCN(CC)c1nc2ccsc2c(=O)n1CCC(=O)NC1CCCC1`, for which the cytotoxicity at 10 µM was found to be 7.19%.

As for `CCc1nn(-c2cc(Oc3cc(C)ccc3C)ncn2)c(N)c1C#N`, the cytotoxicity at 10 µM amounted to 12.9%.

On to `CC(C)N1CCC2(CC1)NC(=O)c1cc(Br)ccc1-n1nnnc12`, for which the cytotoxicity at 10 µM was 9.26%.

For `Cc1nc2ccc(Cl)cn2c1CN1CCN(S(=O)(=O)N2CCCC2)CC1`, the cytotoxicity at 10 µM came out at 16.6%.

With `Cc1csc(C(=O)N2CC[C@H](Oc3cccnc3C)[C@@H](O)CC2)c1`, the cytotoxicity at 10 µM was -10.7%.

Turning to `O=S(=O)(Cc1cccc(Cl)c1)CC(O)Cn1cccn1` (stereo unspecified), the cytotoxicity at 10 µM was -12.5%.

With `c1cc2occc2c(N2CCCC(c3nncn3C3CC3)C2)n1` (stereo unspecified), the cytotoxicity at 10 µM was 1.97%.

As for `CC(C)(C)c1n[nH]c(C2CN(CCc3ccncc3)CCO2)n1` (stereo unspecified), the cytotoxicity at 10 µM was -12.3%.

As for `O=c1ccncn1Cc1csc(C2CC2)n1`, the cytotoxicity at 10 µM is -0.572%.

For the molecule `Cc1csc(C(C)(C)NCCOc2ccc(CC#N)cc2)n1`, the cytotoxicity at 10 µM was determined as 1.74%.

Consider `Cc1nc(CN(C)S(=O)(=O)c2ccccc2Br)no1`, for which the cytotoxicity at 10 µM worked out at 6.2%.

Regarding `O=C(NCC1CCC2(CC1)OCCO2)c1ccncc1F`, the cytotoxicity at 10 µM stood at 14.4%.

Regarding `CNC(=O)c1ccc(CNc2ccncc2Cl)cc1`, the cytotoxicity at 10 µM was 17.7%.

Regarding `CCc1nnc(C2Cc3ccccc3CN2Cc2cc(C)no2)o1` (stereo unspecified), the cytotoxicity at 10 µM is -7.4%.

For the molecule `COc1ncccc1NC(=O)N1CCCC(CNC(=O)OC(C)(C)C)C1` (stereo unspecified), the cytotoxicity at 10 µM is -1.71%.

Regarding `CCN(CC1CN(Cc2cccc(C#N)c2)CCO1)c1cccnn1` (stereo unspecified), the cytotoxicity at 10 µM came out at 17%.

For `Cc1cc(NC2CCc3ncnn3C2)n2ncnc2n1` (stereo unspecified), the cytotoxicity at 10 µM was -18.4%.

As to `O=C(NCc1ccco1)N1CCC(n2ccc(C(F)(F)F)n2)CC1`, the cytotoxicity at 10 µM is 12.2%.

As for `Cn1nc2c(cc1=O)CN(Cc1nc(N)c3ccccc3n1)CC2`, the cytotoxicity at 10 µM was -8.86%.

For the molecule `O=C(NC1CC1)c1cc(NC(=O)N2CCSCC2)ccc1Cl`, the cytotoxicity at 10 µM is -22.5%.

With `Cc1ncc(CN(C)C2CCCN(c3cccnn3)C2)s1` (stereo unspecified), the cytotoxicity at 10 µM turned out to be 0.709%.

Turning to `Cn1cnnc1-c1ccnc(NCc2ccccc2)c1`, the cytotoxicity at 10 µM was -4.98%.

Turning to `CCN(C)S(=O)(=O)N(CC)Cc1cccc(-c2ccncc2)c1`, the cytotoxicity at 10 µM was -11.5%.

For the molecule `CC(=O)N1CCC(C(=O)NC(C)c2cccc(OC(F)F)c2)CC1` (stereo unspecified), the cytotoxicity at 10 µM is -8.2%.

`O=C(NCCOc1ccc(C(F)(F)F)cn1)c1ccoc1`: the cytotoxicity at 10 µM is -10.1%.

For the molecule `CCc1nc(C)ncc1C(=O)N1CC(C)CN(C)c2ccccc21` (stereo unspecified), the cytotoxicity at 10 µM was 10.7%.

Take `O=C(Nc1ccc(Cn2cccn2)cc1)N1CCC(CO)CC1`: the cytotoxicity at 10 µM amounted to 47.8%.

Turning to `Fc1ccc(NCc2ncc[nH]2)cc1Br`, the cytotoxicity at 10 µM stood at 3.76%.

On to `O=C(CN1CCOC(Cn2cccn2)C1)NC(C1CC1)C1CC1` (stereo unspecified), for which the cytotoxicity at 10 µM was -42.1%.

For `CCc1nnc2n1CCN(Cc1nc3c(F)cccc3[nH]1)C2`, the cytotoxicity at 10 µM is -8.06%.

Regarding `Cc1ccc(-c2nc(CN(C)C3CCS(=O)(=O)C3)cs2)o1` (stereo unspecified), the cytotoxicity at 10 µM was -8.05%.

Consider `CC(=O)N1CCCN(C(=O)c2oc(Br)cc2C)CC1`, for which the cytotoxicity at 10 µM was -13.6%.

Regarding `COc1cc(N2CCC3(CC(=O)N(Cc4csc(C)n4)C3)C2)ncn1` (stereo unspecified), the cytotoxicity at 10 µM was -104%.

As for `O=C([C@@H]1CCO[C@@H]2CCN(CC3CC3)C[C@H]21)N1CCCC1`, the cytotoxicity at 10 µM was -103%.

For the molecule `CCOCc1cnc2n1CCN(C(=O)c1ccccc1)C2C` (stereo unspecified), the cytotoxicity at 10 µM is -103%.

Take `CCOCc1cnc2n1CCN(C(=O)c1cn(C)c3ccccc13)C2C` (stereo unspecified): the cytotoxicity at 10 µM is -108%.

Turning to `O=C(NCc1cccnc1)N1CCn2c(Cn3cccn3)cnc2C1`, the cytotoxicity at 10 µM was -71.1%.

As for `Cc1noc(C)c1CN1C[C@@H]2COC[C@@H](C(=O)N3CCCO3)[C@@H]2C1`, the cytotoxicity at 10 µM is -69.9%.

Regarding `CN1CCN([C@H]2COC[C@@H]3CN(Cc4cccnc4)C[C@@H]32)CC1`, the cytotoxicity at 10 µM was -77.9%.

On to `COCC(=O)N1CCC2(CC1)CN(c1ncccn1)CCO2`, for which the cytotoxicity at 10 µM is -67.3%.

Turning to `Cc1cc(CN2CC[C@H]3C[C@@H](c4nccs4)O[C@@H]3C2)no1`, the cytotoxicity at 10 µM was -84.8%.

With `O=S(=O)(CCNCc1cc(O)c2cc(F)ccc2n1)N1CCCC1`, the cytotoxicity at 10 µM is -39.5%.

With `CC(C)O[C@H]1CN(C(=O)CCN2CCCCO2)C[C@@H]1O`, the cytotoxicity at 10 µM was -7.12%.

Turning to `CC(C)N1CCOC(CC(=O)N2CCCN(Cc3ccncc3)CC2)C1` (stereo unspecified), the cytotoxicity at 10 µM was -7.49%.

On to `Cc1nc(CN2CCCC(CCc3ccccc3F)C2)c[nH]1` (stereo unspecified), for which the cytotoxicity at 10 µM is -6.55%.

Regarding `Cc1cccc(CN2CCN(c3ncnc4[nH]ccc34)CC2CCO)n1` (stereo unspecified), the cytotoxicity at 10 µM came out at 10.8%.

In the case of `Cc1ccccc1-n1ncc(C(C)N)c1C` (stereo unspecified), the cytotoxicity at 10 µM is -8.23%.

Take `NC1CCCCN(Cc2cc(C3CCCCC3)no2)C1` (stereo unspecified): the cytotoxicity at 10 µM was -14.1%.

As to `CCN(Cc1noc(C)n1)C(=O)CCn1c(C)cc2ccccc21`, the cytotoxicity at 10 µM was -3.97%.

On to `CC(C)N1CCCC(C(=O)N2CCN(c3nsc4ccccc34)CC2)C1` (stereo unspecified), for which the cytotoxicity at 10 µM was determined as 2.81%.

As for `Cc1n[nH]c(C)c1-c1cc(-c2cccc(O)c2)nc(N)c1C#N`, the cytotoxicity at 10 µM was found to be 26.9%.

On to `O=C1CCCN1CCC1CCCCN1C(=O)c1ccc(SCCO)cc1` (stereo unspecified), for which the cytotoxicity at 10 µM is -43%.

As to `CCN(Cc1noc(CC(C)C)n1)Cc1ccccc1C(=O)O`, the cytotoxicity at 10 µM is -51.6%.

As to `CC(C)N1CCC(CC(=O)N2CCN(Cc3nccn3C)CC2)CC1`, the cytotoxicity at 10 µM is -3.91%.

For the molecule `CC(C)c1cc(NCc2csc(C(C)C)n2)nc(N)n1`, the cytotoxicity at 10 µM amounted to 19.8%.

Take `CN(Cc1ccco1)c1ccc(C(=O)NCCCc2ccccn2)cn1`: the cytotoxicity at 10 µM was -55.8%.

In the case of `Cc1nc(C(=O)N2CCN(C(=O)N(C)C)[C@@H]3CS(=O)(=O)C[C@@H]32)cs1`, the cytotoxicity at 10 µM was 4.96%.

In the case of `O=S(=O)(c1ccc2c(c1)OCCO2)N1CCc2ccccc2C1`, the cytotoxicity at 10 µM was -5.52%.

`CC(C)N(C)C(=O)CN1C(=O)OC[C@@H]1c1ccccc1`: the cytotoxicity at 10 µM was -47.7%.

Regarding `CCn1cnc(NC(=O)N2CCC(c3ccc(Cl)cc3)C2)n1` (stereo unspecified), the cytotoxicity at 10 µM was determined as 0.0451%.

For the molecule `CN(CC1(CO)CCC1)c1nc2c(c(=O)[nH]1)Cc1ccccc1OC2`, the cytotoxicity at 10 µM was -17.2%.

Consider `CCC(C)N(Cc1cccnc1)Cc1cc2c(cc1Cl)OCO2` (stereo unspecified), for which the cytotoxicity at 10 µM turned out to be 6.16%.

Consider `COCCN1CC(C(=O)N(C)Cc2csc(C)n2)CC1=O` (stereo unspecified), for which the cytotoxicity at 10 µM is 12.5%.

For `COCCCN1CCN([C@@H]2c3ccccc3C3(CCNCC3)[C@H]2O)CC1`, the cytotoxicity at 10 µM is -4.86%.

Consider `OC1CN(Cc2ccccc2)CCN(c2ccncc2)C1` (stereo unspecified), for which the cytotoxicity at 10 µM is -4.74%.

As to `O=C(c1ccc(S(=O)(=O)NCCc2ccncc2)cc1)N1CCCC1`, the cytotoxicity at 10 µM stood at 1.67%.

For `Cc1cc(C(F)(F)F)nc(CNC(=O)CCn2cccn2)n1`, the cytotoxicity at 10 µM stood at 1.7%.

Consider `CCNc1ncc(CN2C[C@@H](C(=O)O)[C@H](C3CC3)C2)cn1`, for which the cytotoxicity at 10 µM is -46.1%.

`CS(=O)(=O)N1CCN(c2ccnc(N3CCCCC3)n2)CC1`: the cytotoxicity at 10 µM was -0.359%.

`CCOC(=O)C1(Cc2cccc(OC)c2)CCN(Cc2ncc[nH]2)CC1`: the cytotoxicity at 10 µM was -7.82%.

On to `O=C1CC[C@H]2CN(C3CCOCC3)CC[C@H]2N1CCC1=CCCCC1`, for which the cytotoxicity at 10 µM is -4.76%.

Consider `O=C(CC1=CCCCC1)N1CCC(Cn2cc(CCO)nn2)CC1`, for which the cytotoxicity at 10 µM came to 3.88%.

On to `O=c1cc(CN2CCCC(CCc3c(F)cccc3F)C2)[nH]c(=O)[nH]1` (stereo unspecified), for which the cytotoxicity at 10 µM was -3.88%.

Consider `CC(NC(=O)NCc1ccccc1)(C(=O)O)c1ccco1` (stereo unspecified), for which the cytotoxicity at 10 µM is -3.37%.

`O=C(Cc1ccccc1Cl)N1CCN(CC(O)COCCO)CC1` (stereo unspecified): the cytotoxicity at 10 µM amounted to 5.51%.

Regarding `CCc1ccsc1C(=O)N1CCCN(Cc2cnn(CC)c2)CC1`, the cytotoxicity at 10 µM was determined as 0.501%.

With `Cc1ccc(OCC(O)CN2CCc3c(ncn3C3CC3)C2)cc1` (stereo unspecified), the cytotoxicity at 10 µM is 0.2%.

As for `Cc1ccc(-c2nc(CN3CCOC(CN(C)C)C3)co2)cc1` (stereo unspecified), the cytotoxicity at 10 µM is -4.23%.

Consider `Cc1nnc2n1CCN(CCOc1ccccc1C#N)C2`, for which the cytotoxicity at 10 µM is -4.53%.

For the molecule `Cc1cn2nc(N3CCN(Cc4c(C)noc4C)CC3)sc2n1`, the cytotoxicity at 10 µM is -8.81%.

As for `c1cnn(CC2CCCN2c2ncnc3ccsc23)c1` (stereo unspecified), the cytotoxicity at 10 µM stood at 9.12%.

As to `O=C(NCCNc1ncccn1)N1CCN(Cc2cccnc2)CC1`, the cytotoxicity at 10 µM is -3.71%.

For the molecule `CCn1cc(NC(=O)CN2CCC(Oc3ccc(F)cc3)CC2)c(C)n1`, the cytotoxicity at 10 µM amounted to 9.25%.

On to `Cn1cc(N2CC[C@@H]3CN(Cc4ccncc4)C[C@H]3C2=O)cn1`, for which the cytotoxicity at 10 µM is -103%.

Take `O=C(c1cscn1)N1CCc2c(COCC3CC3)cncc2C1`: the cytotoxicity at 10 µM is -105%.

Regarding `Cc1ccc(CN2CC[C@@H]3OCCN(Cc4ccncc4)[C@H]3CC2)s1`, the cytotoxicity at 10 µM is 6.84%.

For the molecule `COc1ncc(C2(O)CCN(Cc3ccc(F)c(F)c3)CC2)c(OC)n1`, the cytotoxicity at 10 µM was -0.279%.

As for `COc1ccc(C[C@H]2CN(Cc3ccoc3)CC[C@@H]2OC)cc1`, the cytotoxicity at 10 µM stood at 2.51%.

In the case of `COCCN1CCC(c2nc3ccc(NC4CCC4)cn3n2)CC1`, the cytotoxicity at 10 µM was -119%.

In the case of `CN1CCO[C@@H]2CN(C(=O)c3ccc4ncccc4c3)CC[C@@H]2C1`, the cytotoxicity at 10 µM is -112%.

On to `CNC(=O)c1cc2c(nc1N(C)C)CCN(c1ncc(C)cn1)CC2`, for which the cytotoxicity at 10 µM was -119%.

With `Cc1ccc(Nc2nccc(C3CCN(C(=O)CN)C3)n2)nc1` (stereo unspecified), the cytotoxicity at 10 µM is -18.5%.

Consider `O=C1CCCC2=Nc3nonc3NC(c3ccc(Cl)cc3Cl)C12` (stereo unspecified), for which the cytotoxicity at 10 µM turned out to be 5.24%.

`O=C(c1cccc(CNCC=Cc2ccccc2)c1)N1CCCC1`: the cytotoxicity at 10 µM was 9.46%.
